Test results reported in the EternaBench riboswitch data.

System: MS2 coat protein
Assay: apparent Kd, MS2 coat protein; higher = weaker binding; RNA-MaP array; FMN 200 µM where present
Procedure, shortened: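 Two titrations, one without ligand and one with constant ligand, were run with SNAP-549-labelled MS2 coat protein from 0.7 or 1.5 nM, doubling to 3 µM. The targets were designs transcribed by stalled E. coli RNA polymerase on Illumina sequencing-chip clusters, in 100 mM Tris-HCl pH 7.5, 80 mM KCl, 4 mM MgCl2, BSA, DTT, yeast tRNA and Tween-20. The apparent Kd is the median of filtered per-cluster binding-curve fits, with green signal normalised to red-channel RNA signal and control-cluster median Fmax.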

[1] = designed as: OFF switch for flavin mononucleotide, no ligand
[2] = ligand present: flavin mononucleotide, designed as: OFF switch for flavin mononucleotide
[3] = designed as: ON switch for flavin mononucleotide, no ligand
[4] = ligand present: flavin mononucleotide, designed as: ON switch for flavin mononucleotide

Sequence	apparent Kd [1] [nM]	apparent Kd [2] [nM]	apparent Kd [3] [nM]	apparent Kd [4] [nM]
CCACCCUGAGGAUAUCCACCCUCAUACAUGAGGAUCACCCAUGUUCAUCCCUGAGUUCCCGGAGAAGGCAGAUUCC	55.3	47.5		
CCACCUACUGAGGAUAUUGCAUCACCCGACUGAUAAGAAGGCAGAACAUGAGGAUCACCCAUGUGGGUACUCAC	94	103		
CCACGACCGGAGAAGGCAGUUUGUGGGCCUGUUCCUGUCGGAUACAUGAGGAUCACCCAUGUACCUGAGGAUAUCUGGUCGCAG	5.52	6.07		
CCAGAGGUCACAGGAUAUGACUCGUCCAAAUGGUCAGAAGGGUGAAUCACAUUAUGUAUACAUGAGGAUCACCCAUGUCCUACG			93.2	498
CCAUAAAAGAUCCAAAAUUACAACAUGAGGAUCACCCAUGUGCAGGAUAUCGUGACAGUGAAGUACGAGAAGGGCAGACACUGC	197	208		
CCAUGCGGAUGAGGAUAUUCAUCCAUGAGGAUAGAAGAAGGCGUACAUGAGGAUCACCCAUGUAUACACAUGAGGAUCCCUUAC	462	420		
CCAUGGCUGUGAGGAUAUGUCUGACAAAGUCAGACAGAAGGUACAUGAGGAUCACCCAUGUGAAGAAAACCACAUUUGCCAUGG	6	6.44		
CCAUGUUAGCAGGAUAUGCUAUUAAUCUUUUAUGCAGAAGGGCUUACAUGAGGAUCACCCAUGUAUUAAGUCUU	11.3	19.5		
CCCGCCCGUCGAGGAUAUAUUAUAUGACAACAAACACAUACAUGAGGAUCACCCAUGUCCCAUGUAUAGAAGGCGACCUGCGUC			74.8	98.2
CCCGCGUUUCGCGCCUACAUGAGGAUCACCCAUGUUUGUAGGCAGGAUAUCGUCCGCUCUGCGGGCGAGAAGGGCUGUUGUGGU			90.8	84
CCCGUCAUCGAGAAGGCCUCAACAUGAGGAUCACCCAUGUUGUAAUAUGGGAGGAUAUCGAUGAUACAGCUACGUUUCGUACCC			17.1	5.8
CCCUCAACAUGAGGAUCACCCAUGUAGGAUAUCGCUAUUGUAAUCAUGAAACAUGAUUACAAUAGCGAGAAGGACAUAUGUUUU	25.9	127		
CCCUCACAUGAGGAUCACCCAUGUCAGGAUAUUCGACGGUAAAUUGGCCGUCUUAAAGGAAGAAGGGACGUAAC	12.5	17.9		
CCCUGAUUGAGAGGUAGGAGUGGUAGAAGGCGACCGGUGCCAGAUGACAUGAGGAUCACCCAUGUCGAGGAUAUACCACAGAAU	6.7	12.2		
CCGAGAAGGAGAGGAUAUGGACAUGAGGAUCACCCAUGUACAUGGGAAUAUAUACUGAAUUUUUACUAGAAGGCUUACAUAAAU	17.8	14		
CCGCAAAAGCAGGAUAUCGUAUCGGAAACGAUACGAGAAGGGUUUACAUGAGGAUCACCCAUGUUCCUUAGCGG	29.1	38		
CCGCUCUUGGUCAGGAUAUCUAUGCGGGCCAGCACAGAGAAGGGACAUGAGGAUCACCCAUGUUUCGGGAUGUA	22.3	38.9		
CCGGAAACGGGUAGCCUGACAUGAGGAUCACCCAUGUAAUACGAGGAUAUGGAUCCUAAUUGGAUCCAGAAGGUGUCAGGCUAC			862	682
CCGGAAACGGGUAGCCUGACAUGAGGAUCACCCAUGUGAACCGAGGAUAUGGAUCCUAAUUGGAUCCAGAAGGUGGAAGGCUAC			381	167
CCGGAAAUACAGGAUAUAGGAGUCGAUAGACUCCUAGAAGGGUAUACAUGAGGAUCACCCAUGUGUCCUACCGG	26.5	31.7		
CCGGAAAUGAAGGAUAUAGGAGUCGAUAGACUCCUAGAAGGUCAUACAUGAGGAUCACCCAUGUGUCCUACCGG	15.8	34.9		
CCGGAAAUGAAGGAUAUAGGUGUCGAUAGACUCCUAGAAGGUCAUACAUGAGGAUCACCCAUGUGUCCUACCGG	15.7	32.6		
CCGGAAAUGCAGGAUAUCGUAUCGGAAACGAUACGAGAAGGGUAUACAUGAGGAUCACCCAUGUGUCCUACCGG	22.6	21.4		
